The subject of this series is Mus musculus. Kind of series: Sedative activity in Swiss mouse assessed as reduction of locomotor activity at 10 umol/kg, ip after 40 mins. The class given is organism-based. As to conditions: in vivo; call rule not given here. In a few lines:
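Mice received a single screening dose intraperitoneally. Motor activity was counted over the 40 min after injection and expressed as movements per minute. An untreated control group and a midazolam reference group (2 mg/kg) were run alongside. Data are given as means ± SEM, and significance was tested against control.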

As to `Cc1ccc(N2C(=O)c3cnc4c(c(C)nn4C)c3C2=O)cc1`, the Activity entry was “Not Active”.
Then `Cc1nn(C)c2ncc3c(c12)C(=O)N(c1ccc(C(=O)O)cc1)C3=O`, with “Not Active”; and `Cc1nn(-c2ccccc2)c2ncc3c(c12)C(=O)N(c1ccc([N+](=O)[O-])cc1)C3=O`, with “Active”.
With `Cc1nn(-c2ccccc2)c2ncc3c(c12)C(=O)N(c1ccc(C(=O)O)cc1)C3=O` the entry was “Not Active”.
Turning to `Cc1nn(C)c2ncc3c(c12)C(=O)N(c1ccccc1)C3=O`, the Activity result is on record as “Not Active”.
Turning to `Cc1nn(-c2ccccc2)c2ncc3c(c12)C(=O)N(c1ccc(Cl)cc1)C3=O`, the Activity result was “Not Active”.
For the compound `Cc1ccc(N2C(=O)c3cnc4c(c(C)nn4-c4ccccc4)c3C2=O)cc1`, the Activity result is “Not Active”.
For the compound `COc1ccc(N2C(=O)c3cnc4c(c(C)nn4-c4ccccc4)c3C2=O)cc1`, the result was Active.
Then `Cc1nn(-c2ccccc2)c2ncc3c(c12)C(=O)N(c1ccccc1)C3=O`, with “Not Active”; and `Cc1nn(C)c2ncc3c(c12)C(=O)N(c1ccc([N+](=O)[O-])cc1)C3=O`, with “Not Active”.
`Cc1nn(C)c2ncc3c(c12)C(=O)N(c1ccc(Cl)cc1)C3=O`: the Activity entry is “Not Active”.
In the case of `COc1ccc(N2C(=O)c3cnc4c(c(C)nn4C)c3C2=O)cc1`, the Activity result is “Not Active”.

(Values after ChEMBL document CHEMBL1153193, “Microwave-assisted synthesis and structure-activity relationships of neuroactive pyrazolo[3,4-b]pyrrolo[3,4-d]pyridine derivatives” (Bioorg Med Chem Lett, 2010).)
